# Data taken from ChEMBL document CHEMBL1154362, “Lead optimization and structure-based design of potent and bioavailable deoxycytidine kinase inhibitors” (Bioorg Med Chem Lett, 2009).
# The source made the active and inactive calls. The rule behind the calls is not given here.
# Columns and labels:
# Deoxycytidine kinase [1] = target: T1, Deoxycytidine kinase (Homo sapiens, UniProt P27707); assay: Inhibition of human deoxycytidine kinase by lysate filter binding assay
# Target sequence in this assay (P27707 whole entry): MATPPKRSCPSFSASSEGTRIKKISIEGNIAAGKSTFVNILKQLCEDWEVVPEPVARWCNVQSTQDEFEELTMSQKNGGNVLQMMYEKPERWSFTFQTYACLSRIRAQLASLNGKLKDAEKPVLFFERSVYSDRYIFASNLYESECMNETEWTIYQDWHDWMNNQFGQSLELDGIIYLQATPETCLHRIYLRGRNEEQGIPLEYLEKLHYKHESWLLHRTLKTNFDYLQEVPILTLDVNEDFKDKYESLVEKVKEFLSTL
# [2] = Half life in mouse at 10 mg/kg, po; assay type: ADME, organism-based; set-up: dose 10 mg/kg, route oral; settings: in vivo
# Summary of the method: (§1)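 Mouse PK: single doses of 10 mpk po and 1 mpk iv, with blood sampled to measure compound levels. Clearance and volume came from the iv dose. AUC to infinity, Cmax and other parameters came from the po dosing data.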
# [3] = Bioavailability in mouse at 10 mg/kg, po; assay type: ADME, organism-based; settings: in vivo; summary of the method: as §1
# [4] = Terminal volume of distribution in mouse at 1 mg/kg, iv; assay type: ADME, organism-based; set-up: dose 1 mg/kg, route intravenous; settings: in vivo, read-out: Vz; summary of the method: as §1
# [5] = Clearance in mouse at 1 mg/kg, iv; assay type: ADME, organism-based; set-up: dose 1 mg/kg, route intravenous; settings: in vivo; summary of the method: as §1
# [6] = Tmax in mouse at 10 mg/kg, po; assay type: ADME, organism-based; set-up: dose 10 mg/kg, route oral; settings: in vivo; summary of the method: as §1
# [7] = AUC ((0 to infinity)) in mouse at 10 mg/kg, po; assay type: ADME, organism-based; set-up: time infinity, dose 10 mg/kg, route oral; settings: plasma; summary of the method: as §1
# [8] = Cmax in mouse at 10 mg/kg, po; assay type: ADME, organism-based; set-up: dose 10 mg/kg, route oral; settings: in vivo; summary of the method: as §1
# [9] = Stability in mouse liver microsomes; assay type: ADME, Microsome
# Deoxycytidine kinase [10] = target: T1, Deoxycytidine kinase; assay: Inhibition of deoxycytidine kinase in anti CD3 and anti CD28 -stimulated human T cells assessed as reduction in deoxythymidine incorporation; assay type: cell-based; settings: T-cell
# Target sequence in this assay (P27707 whole entry, looked up): as the sequence (P27707 whole entry) above
# Deoxycytidine kinase [11] = target: T1, Deoxycytidine kinase; assay: Inhibition of deoxycytidine kinase in anti CD3 and anti CD28 -stimulated human T cells assessed as reduction in [3H]deoxycitidine incorporation; assay type: cell-based, T-cell
# Target sequence in this assay (P27707 whole entry): as above
# Mus musculus [12] = assay: Inhibition of deoxycytidine kinase in anti CD3 -stimulated po dosed mouse assessed as reduction in [3H]deoxycytidine incorporation treated 1 day before, day 0 and day 1 after anti CD3 challenge measured on day 2; assay type: functional, organism-based
# Summary of the method: (§2)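 In vivo mouse dCK inhibition. Compound was given by oral gavage on day -1, day 0 and day 1. Anti-CD3 (0.5 µg/g body wt) was given ip on day 0, after the second dose. […] (100 µCi/animal) was given ip on day 1. Spleens were harvested on day 2 and dissociated into single-cell suspensions normalized to 30 mg/ml by spleen weight. Aliquots were filtered onto glass fibre and counted by liquid scintillation. n = 6-8 mice per group; controls were vehicle and no anti-CD3.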
# Mus musculus [13] = assay: Inhibition of deoxycytidine kinase in anti CD3 -stimulated mouse assessed as reduction in [3H]deoxycytidine incorporation at 100 mg/kg, po treated 1 day before, day 0 and day 1 after anti CD3 challenge measured on day 2; assay type: functional, organism-based; set-up: dose 100 mg/kg; summary of the method: as §2
# [14] = target: Deoxycytidine kinase (Mus musculus) (UniProt P43346); assay: Inhibition of deoxycytidine kinase in anti CD3 and anti CD28 -stimulated mouse T cells assessed as reduction in deoxythymidine incorporation; assay type: cell-based; settings: T-cell
# Deoxycytidine kinase (Mus musculus), sequence (P43346 whole entry, looked up): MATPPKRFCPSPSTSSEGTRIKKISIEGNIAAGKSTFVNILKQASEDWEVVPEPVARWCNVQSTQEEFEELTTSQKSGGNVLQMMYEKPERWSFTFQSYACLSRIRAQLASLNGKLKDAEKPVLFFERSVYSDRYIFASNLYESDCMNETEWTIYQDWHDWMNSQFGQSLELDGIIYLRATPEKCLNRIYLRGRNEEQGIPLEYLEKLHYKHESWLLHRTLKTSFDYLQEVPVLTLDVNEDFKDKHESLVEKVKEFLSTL
# Liver microsomes = assay: Stability in human liver microsomes; assay type: ADME, Microsome
# Deoxycytidine kinase [15] = target: Deoxycytidine kinase (Mus musculus, UniProt P43346); assay: Inhibition of deoxycytidine kinase in anti CD3 and anti CD28 -stimulated mouse T cells assessed as reduction in [3H]deoxycitidine incorporation; assay type: cell-based, T-cell
# Deoxycytidine kinase (Mus musculus, UniProt P43346), sequence (P43346 whole entry): as the sequence (P43346 whole entry, looked up) above
structure (smiles),measurement,setting,value
Nc1nc(=O)n([C@H]2CC[C@H](NS(=O)(=O)c3ccc([N+](=O)[O-])cc3)C2)cc1F,IC50,Deoxycytidine kinase [1],3200 nM
COc1ccc(-c2cccc(S(=O)(=O)N[C@H]3CC[C@H](n4cc(F)c(N)nc4=O)C3)c2)cc1,IC50,Deoxycytidine kinase [1],64 nM
same,half-life,[2],1.2 h
same,bioavailability,[3],9%
same,Vd,[4],4.4 L/kg
same,clearance,[5],63 mL/min/kg
same,Tmax,[6],0.8 h
same,AUC(0-inf),[7],0.6 µM·h
same,Cmax,[8],0.3 µM
Nc1nc(=O)n([C@H]2CC[C@H](NS(=O)(=O)c3cccc(-c4cccc(Cl)c4)c3)C2)cc1F,IC50,Deoxycytidine kinase [1],79 nM
Nc1nc(=O)n([C@H]2CC[C@H](NS(=O)(=O)c3cccc(-c4ccccc4Cl)c3)C2)cc1F,IC50,Deoxycytidine kinase [1],45 nM
Nc1nc(=O)n([C@H]2CC[C@H](NS(=O)(=O)c3cccc(-c4ccc(C(=O)O)cc4)c3)C2)cc1F,IC50,Deoxycytidine kinase [1],15300 nM
Nc1nc(=O)n([C@H]2CC[C@H](NS(=O)(=O)c3cccc(Br)c3)C2)cc1F,IC50,Deoxycytidine kinase [1],1900 nM
Cc1cc(Cl)ccc1-c1cccc(S(=O)(=O)N[C@H]2CC[C@H](n3cc(F)c(N)nc3=O)C2)c1,IC50,Deoxycytidine kinase [1],21 nM
same,half-life,[2],1.6 h
same,bioavailability,[3],15%
same,Vd,[4],3 L/kg
same,clearance,[5],23 mL/min/kg
same,Tmax,[6],0.3 h
same,AUC(0-inf),[7],2.3 µM·h
same,Cmax,[8],1.5 µM
N#Cc1ccc(-c2cccc(S(=O)(=O)N[C@H]3CC[C@H](n4cc(F)c(N)nc4=O)C3)c2)cc1,IC50,Deoxycytidine kinase [1],49 nM
Nc1nc(=O)n([C@H]2CC[C@H](NC(=O)c3cccc(-c4ccccc4)c3)C2)cc1F,IC50,Deoxycytidine kinase [1],260 nM
Nc1nc(=O)n([C@H]2CC[C@H](NS(=O)(=O)c3cccc(-c4ccc(Cl)cc4)c3)C2)cc1F,IC50,Deoxycytidine kinase [1],51 nM
same,half-life,[2],2.1 h
same,Vd,[4],16 L/kg
same,clearance,[5],140 mL/min/kg
same,Tmax,[6],2 h
same,AUC(0-inf),[7],5.2 µM·h
same,Cmax,[8],1 µM
Nc1nc(=O)n([C@H]2CC[C@H](NC(=O)c3cccc(-c4ccc(Cl)cc4)c3)C2)cc1F,IC50,Deoxycytidine kinase [1],42 nM
same,half-life,[2],0.8 h
same,bioavailability,[3],12%
same,Vd,[4],0.2 L/kg
same,clearance,[5],3 mL/min/kg
same,Tmax,[6],0.3 h
same,AUC(0-inf),[7],15.8 µM·h
same,Cmax,[8],16.2 µM
Nc1nc(=O)n([C@H]2CC[C@H](NS(=O)(=O)c3cccc(-c4ccccc4)c3)C2)cc1F,IC50,Deoxycytidine kinase [1],120 nM
Nc1nc(=O)n([C@H]2CC[C@H](NS(=O)(=O)c3ccccc3)C2)cc1F,IC50,Deoxycytidine kinase [1],3600 nM
NC(=O)c1ccc(-c2cccc(S(=O)(=O)N[C@H]3CC[C@H](n4cc(F)c(N)nc4=O)C3)c2)cc1,IC50,Deoxycytidine kinase [1],89 nM
Nc1nc(=O)n([C@H]2CC[C@H](NS(=O)(=O)c3cccc(-c4ccc(Cl)cc4Cl)c3)C2)cc1F,IC50,Deoxycytidine kinase [1],21 nM
Nc1nc(=O)n([C@H]2CC[C@H](NC(=O)c3cccc(-c4cccc(Cl)c4)c3)C2)cc1F,IC50,Deoxycytidine kinase [1],23 nM
CS(=O)(=O)c1ccc(-c2cccc(S(=O)(=O)N[C@H]3CC[C@H](n4cc(F)c(N)nc4=O)C3)c2)cc1,IC50,Deoxycytidine kinase [1],63 nM
Nc1nc(=O)n([C@H]2CC[C@H](NS(=O)(=O)c3ccc(-c4ccccc4)cc3)C2)cc1F,IC50,Deoxycytidine kinase [1],350 nM
Nc1nc(=O)n([C@H]2CC[C@H](NC(=O)c3cc(-c4cc5ccccc5s4)ccn3)C2)cc1F,IC50,Deoxycytidine kinase [1],1.7 nM
same,Stability,[9],Stable
same,Activity,Deoxycytidine kinase [10],inactive
same,half-life,[2],1.5 h
same,bioavailability,[3],42%
same,Vd,[4],0.8 L/kg
same,clearance,[5],7 mL/min/kg
same,EC50,Deoxycytidine kinase [11],90 nM
same,Tmax,[6],0.6 h
same,AUC(0-inf),[7],22 µM·h
same,Activity,Mus musculus [12],Dose-dependent effect
same,Activity,Mus musculus [13],Active
same,Activity,[14],inactive
same,Stability,Liver microsomes,Stable
same,EC50,Deoxycytidine kinase [15],17 nM
same,Cmax,[8],7.4 µM
Nc1nc(=O)n([C@H]2CC[C@H](NS(=O)(=O)c3ccc(Br)cc3)C2)cc1F,IC50,Deoxycytidine kinase [1],2700 nM
Cc1ccc(-c2cccc(S(=O)(=O)N[C@H]3CC[C@H](n4cc(F)c(N)nc4=O)C3)c2)cc1,IC50,Deoxycytidine kinase [1],110 nM
Cc1cc(Cl)ccc1-c1cccc(C(=O)N[C@H]2CC[C@H](n3cc(F)c(N)nc3=O)C2)c1,IC50,Deoxycytidine kinase [1],21 nM
same,half-life,[2],1.3 h
same,bioavailability,[3],58%
same,Vd,[4],1.6 L/kg
same,clearance,[5],20 mL/min/kg
same,Tmax,[6],0.3 h
same,AUC(0-inf),[7],10.8 µM·h
same,Cmax,[8],10.1 µM
COc1ccc(-c2cccc(C(=O)N[C@H]3CC[C@H](n4cc(F)c(N)nc4=O)C3)c2)cc1,IC50,Deoxycytidine kinase [1],30 nM
same,half-life,[2],1.6 h
same,bioavailability,[3],17%
same,Vd,[4],1.3 L/kg
same,clearance,[5],18 mL/min/kg
same,Tmax,[6],0.3 h
same,AUC(0-inf),[7],3.8 µM·h
same,Cmax,[8],3.4 µM
